Assay results published in ChEMBL document CHEMBL1149384, “Identification of a novel spiropiperidine opioid receptor-like 1 antagonist class by a focused library approach featuring 3D-pharmacophore similarity” (J Med Chem, 2006).

How the values were obtained:
[1] = target: T1, Nociceptin receptor (Homo sapiens, UniProt P41146); assay: Displacement of [125I]Tyr-nociceptin from cloned human ORL1 expressed in CHO cells; type: cell-based
Procedure, shortened: (§1)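 Radioligand displacement using membrane fractions of CHO cells stably expressing cloned human receptors. IC50 reported as mean of three independent determinations, each in duplicate.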

[2] = target: T1, Nociceptin receptor; assay: Antagonist activity on nociceptin-induced [35S]GTP-gamma-S binding to ORL1 expressed in CHO cells; type: functional, cell-based
Procedure, shortened: (§2)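 [35S]GTPγS binding in membrane fractions from CHO cells stably expressing human ORL1. Antagonism: IC50 against nociceptin-stimulated binding. Agonism: EC50 relative to maximal binding produced by nociceptin. Means of three independent determinations, each in duplicate.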

[3] = Distribution coefficient (LogD) between octanol and buffer; type: physicochemical
[4] = target: T1, Nociceptin receptor; assay: Agonist activity on nociceptin-induced maximal [35S]GTP-gamma-S binding to ORL1 expressed in CHO cells; type: functional, cell-based; procedure, shortened: as §2
[5] = target: Delta-type opioid receptor (Homo sapiens, UniProt P41143); assay: Displacement of [3H]naltrindole from cloned human delta opioid receptor expressed in CHO cells; type: cell-based; procedure, shortened: as §1
[6] = target: Mu-type opioid receptor (Homo sapiens, UniProt P35372); assay: Displacement of [3H]diprenorphin from cloned human mu opioid receptor expressed in CHO cells; type: cell-based; procedure, shortened: as §1
[7] = target: Kappa-type opioid receptor (Homo sapiens, UniProt P41145); assay: Displacement of [3H]U-69593 from cloned human kappa opioid receptor expressed in CHO cells; type: cell-based; procedure, shortened: as §1
[8] = test system: Rattus norvegicus; assay: Brain level in rat after administration of 10 mg/kg, sc; type: ADME, organism-based; set-up: dose 10 mg/kg, route subcutaneous; details: in vivo
Procedure, shortened: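 Rats dosed 10 mg/kg sc. Plasma and brain collected 1 h after dosing and drug concentration measured, n = 3 per group. Plasma in nM, brain in nmol/g brain.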

[9] = test system: Mus musculus; assay: Antagonist activity as % reversal against the reduction in locomotor activity produced by an ORL1 agonist in CD1 mice at 10 mg/kg, sc; type: functional; set-up: scale not given: the % may be the effect or the level left; details: route subcutaneous
Procedure, shortened: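 Mice given test agent 10 mg/kg sc against an ORL1 agonist that reduces locomotor activity. Activity counted over 60 min. Value is % reversal of the agonist response, mean ± SEM, n = 7–8 per group.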

Sequence of Kappa-type opioid receptor (P41145 whole entry): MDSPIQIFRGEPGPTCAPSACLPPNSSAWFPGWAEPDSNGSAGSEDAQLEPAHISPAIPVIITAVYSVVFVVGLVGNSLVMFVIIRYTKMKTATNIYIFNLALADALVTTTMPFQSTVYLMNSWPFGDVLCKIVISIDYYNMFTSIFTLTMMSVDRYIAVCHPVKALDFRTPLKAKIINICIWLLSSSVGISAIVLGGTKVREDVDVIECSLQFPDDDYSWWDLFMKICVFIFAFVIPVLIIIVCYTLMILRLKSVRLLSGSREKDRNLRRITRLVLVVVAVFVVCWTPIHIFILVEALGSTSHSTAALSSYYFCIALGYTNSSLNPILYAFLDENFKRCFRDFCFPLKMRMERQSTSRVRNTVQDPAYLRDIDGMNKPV
Sequence of Mu-type opioid receptor (P35372 whole entry): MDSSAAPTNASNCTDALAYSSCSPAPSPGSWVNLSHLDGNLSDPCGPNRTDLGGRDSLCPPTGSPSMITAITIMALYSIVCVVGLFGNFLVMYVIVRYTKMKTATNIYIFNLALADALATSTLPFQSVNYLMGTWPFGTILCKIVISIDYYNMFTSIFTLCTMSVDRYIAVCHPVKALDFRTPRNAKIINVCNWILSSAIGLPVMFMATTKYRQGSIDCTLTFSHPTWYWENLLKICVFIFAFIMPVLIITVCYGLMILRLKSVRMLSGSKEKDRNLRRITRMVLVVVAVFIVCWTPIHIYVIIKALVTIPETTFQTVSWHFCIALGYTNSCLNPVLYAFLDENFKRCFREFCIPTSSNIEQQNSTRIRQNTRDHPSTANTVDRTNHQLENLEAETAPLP
T1 sequence (P41146 whole entry): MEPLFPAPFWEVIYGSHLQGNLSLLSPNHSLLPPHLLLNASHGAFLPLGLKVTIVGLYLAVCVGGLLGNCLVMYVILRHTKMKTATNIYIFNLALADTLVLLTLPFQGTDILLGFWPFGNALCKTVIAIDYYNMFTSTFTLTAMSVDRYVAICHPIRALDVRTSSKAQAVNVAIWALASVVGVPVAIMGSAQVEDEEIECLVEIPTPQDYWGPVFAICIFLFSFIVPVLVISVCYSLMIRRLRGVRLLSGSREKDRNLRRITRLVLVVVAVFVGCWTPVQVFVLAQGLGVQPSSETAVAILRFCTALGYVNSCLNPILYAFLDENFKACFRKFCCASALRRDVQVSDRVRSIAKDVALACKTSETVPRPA
Sequence of Delta-type opioid receptor (P41143 whole entry): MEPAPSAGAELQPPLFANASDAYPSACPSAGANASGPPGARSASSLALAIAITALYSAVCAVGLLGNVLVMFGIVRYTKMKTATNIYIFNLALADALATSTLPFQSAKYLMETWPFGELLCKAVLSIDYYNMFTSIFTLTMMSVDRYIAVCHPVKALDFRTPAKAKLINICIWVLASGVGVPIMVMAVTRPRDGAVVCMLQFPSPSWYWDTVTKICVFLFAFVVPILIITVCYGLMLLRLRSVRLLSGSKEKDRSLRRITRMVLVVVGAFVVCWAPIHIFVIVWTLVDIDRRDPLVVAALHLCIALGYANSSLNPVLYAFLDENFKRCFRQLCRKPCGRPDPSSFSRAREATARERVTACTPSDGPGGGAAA

Compound	IC50 [1]	also measured
O=C(NCCCN1CCC2(CCc3ccccc32)CC1)[C@H](O)Cc1ccccc1	> 1 µM	–
O=C(Cc1ccc2c(c1)OCO2)C(=O)NCCCN1CCC2(CCc3ccccc32)CC1	> 1 µM	–
O=C(NCCCN1CCC2(CCc3ccccc32)CC1)c1cccc2c1Cc1ccccc1-2	> 1 µM	–
O=C(NCCCN1CCC2(CCc3ccccc32)CC1)c1ccccc1-c1ccccc1	0.01 µM	IC50 [2]: 0.0083 µM; logD [3]: 3.1; EC50 [4]: > 10 µM; IC50 [5]: > 10 µM; IC50 [6]: > 10 µM; IC50 [7]: 3.7 µM
O=C(NCCCN1CCC2(CCc3ccccc32)CC1)c1ncccc1-c1ccccc1	> 1 µM	–
O=C(NCCCN1CCC2(CCc3ccccc32)CC1)c1ncccc1Oc1ccccc1	> 1 µM	–
O=C(Cc1cccc(Oc2ccccc2)c1)NCCCN1CCC2(CCc3ccccc32)CC1	0.34 µM	–
O=C(NCCCN1CCC2(CCc3ccccc32)CC1)c1cc(=O)c2ccccc2o1	> 1 µM	–
CC1=Cc2ccccc2C1C(=O)NCCCN1CCC2(CCc3ccccc32)CC1 (configuration not stated)	> 1 µM	–
O=C(CCc1ccccc1)NCCCN1CCC2(CCc3ccccc32)CC1	0.73 µM	–
O=C(NCCCN1CCC2(CCc3ccccc32)CC1)C1Cc2ccccc2N1c1ccccc1 (configuration not stated)	> 1 µM	–
O=C(NCCCN1CCC2(CCc3ccccc32)CC1)c1ccccc1Nc1ccccc1	0.23 µM	–
O=C(NCCCN1CCC2(CCc3ccccc32)CC1)C(=O)c1c[nH]c2ccccc12	0.33 µM	–
O=C(Cc1ccccc1)C(=O)NCCCN1CCC2(CCc3ccccc32)CC1	> 1 µM	–
O=C(NCCCN1CCC2(CCc3ccccc32)CC1)c1ccccc1C(O)c1ccccc1 (configuration not stated)	0.58 µM	–
CC(C)(Oc1ccc(Cl)cc1)C(=O)NCCCN1CCC2(CCc3ccccc32)CC1	0.87 µM	–
O=C(NCCCN1CCC2(CCc3ccccc32)CC1)c1ccccc1Oc1ccccc1	0.0082 µM	IC50 [2]: 0.004 µM; EC50 [4]: > 10 µM; IC50 [5]: > 10 µM; IC50 [6]: > 10 µM; IC50 [7]: 9.6 µM
O=C(CCCc1ccccc1)NCCCN1CCC2(CCc3ccccc32)CC1	0.35 µM	–
COC(C(=O)NCCCN1CCC2(CCc3ccccc32)CC1)c1ccccc1 (configuration not stated)	> 1 µM	–
O=C(NCCCN1CCC2(CCc3ccccc32)CC1)C1CCCCC1C(=O)Nc1ccccc1 (configuration not stated)	> 1 µM	–
O=C(Cc1ccc2ccccc2c1)NCCCN1CCC2(CCc3ccccc32)CC1	> 1 µM	–
O=C(CC1Cc2ccccc2C1)NCCCN1CCC2(CCc3ccccc32)CC1	> 1 µM	–
O=C(NCCCN1CCC2(CCc3ccccc32)CC1)[C@H]1CCCN1Cc1ccccc1	0.00022 µM	IC50 [2]: 0.00012 µM; logD [3]: 2.7; EC50 [4]: > 1 µM; IC50 [5]: > 10 µM; IC50 [6]: 4.3 µM; IC50 [7]: 0.95 µM

Compound	IC50 [1]	also measured
O=C(/C=C/c1ccccc1)NCCCN1CCC2(CCc3ccccc32)CC1	0.54 µM	–
O=C(CSc1nc2ccccc2s1)NCCCN1CCC2(CCc3ccccc32)CC1	0.29 µM	–
O=C(NCCCN1CCC2(CCc3ccccc32)CC1)[C@H]1COCN1C(=O)OCc1ccccc1	0.131 µM	–
O=C(NCCCN1CCC2(CC1)OCc1ccccc12)[C@H]1CCCN1Cc1ccccc1	0.00027 µM	IC50 [2]: 0.00015 µM; Activity [8]: 4.37 nM/g; EC50 [4]: > 1 µM; IC50 [5]: > 10 µM; IC50 [6]: 6.7 µM; Activity [9]: 88%; IC50 [7]: 2.5 µM
COc1ccccc1/C=C\C(=O)NCCCN1CCC2(CCc3ccccc32)CC1	> 1 µM	–
O=C(NCCCN1CCC2(CCc3ccccc32)CC1)C1(c2ccccc2)CCCC1	> 1 µM	–
Cc1ccc(C(=O)/C=C/C(=O)NCCCN2CCC3(CCc4ccccc43)CC2)cc1	> 1 µM	–
O=C(NCCCN1CCC2(CCc3ccccc32)CC1)C(Cc1ccccc1)c1ccccc1 (configuration not stated)	> 1 µM	–
CC(C)(C)OC(=O)NC1(C(=O)NCCCN2CCC3(CCc4ccccc43)CC2)CCCCC1	> 1 µM	–
O=C(N[C@H]1CCCC[C@@H]1C(=O)NCCCN1CCC2(CCc3ccccc32)CC1)c1ccccc1	> 1 µM	–
C[C@@H](O)[C@H](NC(=O)c1ccccc1)C(=O)NCCCN1CCC2(CCc3ccccc32)CC1	> 1 µM	–
O=C(NCCCN1CCC2(CCc3ccccc32)CC1)[C@@H](O)Cc1ccccc1	0.012 µM	IC50 [2]: 0.0075 µM; EC50 [4]: > 10 µM; IC50 [5]: > 10 µM; IC50 [6]: > 10 µM; IC50 [7]: 6.9 µM
O=C(NCCCN1CCC2(CCc3ccccc32)CC1)C1(c2ccccc2)CCCCC1	0.63 µM	–
O=C(CCc1c[nH]c2ccccc12)NCCCN1CCC2(CCc3ccccc32)CC1	0.36 µM	–
O=C(/C=C/c1c[nH]c2ccccc12)NCCCN1CCC2(CCc3ccccc32)CC1	> 1 µM	–
O=C(N[C@H]1CCCC[C@H]1C(=O)NCCCN1CCC2(CCc3ccccc32)CC1)c1ccccc1	> 1 µM	–
O=C(Cc1ccccc1)NCCCN1CCC2(CCc3ccccc32)CC1	> 1 µM	–
O=C(NCCCN1CCC2(CCc3ccccc32)CC1)C(=O)c1cnn(-c2ccccc2)c1C(F)(F)F	> 1 µM	–
Cc1onc(-c2ccccc2)c1C(=O)NCCCN1CCC2(CCc3ccccc32)CC1	> 1 µM	–
O=C(NCCCN1CCC2(CCc3ccccc32)CC1)[C@@H]1CCCN1C(=O)c1ccccc1	> 1 µM	–
O=C(NCCCN1CCC2(CCc3ccccc32)CC1)c1ncccc1C(O)c1ccccc1 (configuration not stated)	> 1 µM	–
O=C1N[C@@H](Cc2ccccc2)[C@@H](C(=O)NCCCN2CCC3(CCc4ccccc43)CC2)O1	0.03 µM	–
O=C(NCCCN1CCC2(CCc3ccccc32)CC1)c1ccccc1OCc1ccccc1	0.083 µM	IC50 [2]: 0.11 µM; EC50 [4]: > 10 µM; IC50 [5]: > 10 µM; IC50 [6]: > 10 µM; IC50 [7]: 2.3 µM

Compound	IC50 [1]	also measured
O=C(NCCCN1CCC2(CCc3ccccc32)CC1)[C@@H]1CCCN1Cc1ccccc1	0.047 µM	IC50 [2]: 0.042 µM; EC50 [4]: > 10 µM; IC50 [5]: > 10 µM; IC50 [6]: > 10 µM; IC50 [7]: 7.9 µM
CN(CC(=O)NCCCN1CCC2(CCc3ccccc32)CC1)C(=O)c1ccccc1	> 1 µM	–
O=C(NCCCN1CCC2(CCc3ccccc32)CC1)C(O)(c1ccccc1)C1CCCCC1 (configuration not stated)	> 1 µM	–
O=C(NCCCN1CCC2(CCc3ccccc32)CC1)C1CCc2ccccc2C1 (configuration not stated)	> 1 µM	–
CC(Oc1ccc(Cl)cc1Cl)C(=O)NCCCN1CCC2(CCc3ccccc32)CC1 (configuration not stated)	> 1 µM	–
O=C1CC(C(=O)NCCCN2CCC3(CCc4ccccc43)CC2)c2ccccc21 (configuration not stated)	> 1 µM	–
CC(NC(=O)c1ccccc1)C(=O)NCCCN1CCC2(CCc3ccccc32)CC1 (configuration not stated)	> 1 µM	–
O=C(NCCCN1CCC2(CCc3ccccc32)CC1)c1ccc(-c2ccc(Cl)cc2)o1	> 1 µM	–
O=C(Cc1cccc2ccccc12)NCCCN1CCC2(CCc3ccccc32)CC1	> 1 µM	–
CC(Oc1ccccc1)C(=O)NCCCN1CCC2(CCc3ccccc32)CC1 (configuration not stated)	0.9 µM	–
O=C(NCCCN1CCC2(CCc3ccccc32)CC1)C1CC1c1ccccc1 (configuration not stated)	> 1 µM	–
CC(=O)N/C(=C\c1ccccc1)C(=O)NCCCN1CCC2(CCc3ccccc32)CC1	> 1 µM	–
O=C(NCCCN1CCC2(CCc3ccccc32)CC1)[C@H]1COC(=O)N1Cc1ccccc1	0.024 µM	–
O=C(NCCCN1CCC2(CCc3ccccc32)CC1)c1cccc(Oc2ccccc2)c1	> 1 µM	–
COc1ccc2c(c1)CC(CC(=O)NCCCN1CCC3(CCc4ccccc43)CC1)C2=O (configuration not stated)	> 1 µM	–
O=C(NCCCN1CCC2(CCc3ccccc32)CC1)C1Cc2ccccc2C1	> 1 µM	–
O=C(NCCCN1CCC2(CCc3ccccc32)CC1)C1CCN(c2ncccn2)CC1	> 1 µM	–
O=C(NCCCN1CCC2(CCc3ccccc32)CC1)c1ccccc1Cc1ccccc1	0.021 µM	–
O=C(NCCCN1CCC2(CCc3ccccc32)CC1)C1Cc2ccccc21 (configuration not stated)	> 1 µM	–
CC(C)(C)C(Cc1ccccc1)C(=O)NCCCN1CCC2(CCc3ccccc32)CC1 (configuration not stated)	> 1 µM	–
O=C(CSc1ccccc1)NCCCN1CCC2(CCc3ccccc32)CC1	0.17 µM	–
O=C(NCCCN1CCC2(CCc3ccccc32)CC1)[C@H]1CCC(=O)N1Cc1ccccc1	0.05 µM	–
